Reference: ChEMBL document CHEMBL4130569, “Structure Optimization of Aloperine Derivatives as HIV-1 Entry Inhibitors” (ACS Med Chem Lett, 2017)
The source made the active and inactive calls. No cut-off for these calls is given here.

Assays:
[1] = test system: Human immunodeficiency virus 1; assay: Antiviral activity against HIV1 NL4-3 infected in human MT4 cells after 3 days by luciferase reporter gene assay; type: functional, organism-based; conditions: Human immunodeficiency virus 1, NL4-3, MT4, 72 h
[2] = Cytotoxicity in human MT4 cells assessed as reduction of cell viability incubated for 3 days by CytoTox-Glo cytotoxicity assay; type: cell-based
Influenza A virus = assay: Antiviral activity against Influenza A virus (A/Puerto Rico/8/1934(H1N1)) infected in MDCK cells assessed as inhibition of virus-induced cytopathic effect incubated for 48 hrs by Cell-titer-Glo assay; type: functional, organism-based
[3] = Cytotoxicity in MDCK cells assessed as reduction of cell viability incubated for 2 days by CytoTox-Glo cytotoxicity assay; type: cell-based, Canis lupus familiaris; conditions: dog
[4] = Selectivity index, ratio of EC50 for antiviral activity against influenza A virus (A/Puerto Rico/8/1934(H1N1)) infected in MDCK cells to EC50 for antiviral activity against HIV1 NL4-3 infected in human MT4 cells
[5] = target: Envelope glycoprotein gp160 (Human immunodeficiency virus 1) (UniProt Q6QLK5); assay: Induction of conformational changes in HIV1 NLDH120 envelope glycoprotein gp120 transfected in COS cells assessed as increase in gp120 binding of monoclonal antibody 17b at 10 uM after 48 hrs by FACS; type: cell-based
Envelope glycoprotein gp160 (Human immunodeficiency virus 1), sequence (Q6QLK5 1-814): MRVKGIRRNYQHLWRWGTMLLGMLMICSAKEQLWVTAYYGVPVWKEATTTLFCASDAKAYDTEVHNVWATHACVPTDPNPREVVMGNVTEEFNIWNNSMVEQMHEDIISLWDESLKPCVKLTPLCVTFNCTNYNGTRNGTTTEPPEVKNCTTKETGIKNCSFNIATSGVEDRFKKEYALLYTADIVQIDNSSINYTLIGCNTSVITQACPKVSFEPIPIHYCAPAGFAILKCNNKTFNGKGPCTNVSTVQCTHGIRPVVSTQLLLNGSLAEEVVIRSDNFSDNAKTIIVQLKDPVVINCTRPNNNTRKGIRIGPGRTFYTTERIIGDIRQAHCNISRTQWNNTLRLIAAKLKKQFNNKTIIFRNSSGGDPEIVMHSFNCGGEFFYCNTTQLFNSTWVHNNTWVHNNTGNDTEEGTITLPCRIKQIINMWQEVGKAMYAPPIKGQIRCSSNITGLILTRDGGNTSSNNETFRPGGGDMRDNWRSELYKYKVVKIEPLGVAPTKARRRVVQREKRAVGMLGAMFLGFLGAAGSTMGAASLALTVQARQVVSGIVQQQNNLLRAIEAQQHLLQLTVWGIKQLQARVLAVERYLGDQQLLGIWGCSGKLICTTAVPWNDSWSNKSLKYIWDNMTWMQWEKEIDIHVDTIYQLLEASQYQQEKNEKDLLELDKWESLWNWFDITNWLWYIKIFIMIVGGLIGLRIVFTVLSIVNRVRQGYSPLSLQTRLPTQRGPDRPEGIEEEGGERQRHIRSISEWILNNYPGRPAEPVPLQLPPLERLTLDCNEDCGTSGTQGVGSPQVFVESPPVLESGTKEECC

[6] = test system: Human immunodeficiency virus 1; assay: Potency index, ratio of EC50 for aloperine to EC50 for test compound for antiviral activity against HIV1 NL4-3 infected in human MT4 cells after 3 days by luciferase reporter gene assay; type: functional
[7] = test system: Human immunodeficiency virus 1; assay: Inhibition of HIV1-mediated cellular entry in HIV1 NL4-3 VPR-GFP infected human TZM-bl cells incubated for 2 hrs by confocal microscopy; type: functional, organism-based
Method in brief: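 TZM-bl cells were infected with NL4-3/Vpr-GFP virus, with or without test compound at 1 µM, for 2 h. Nuclei were stained with DAPI 2 h post infection, and confocal microscopy imaged GFP. Cytosolic GFP dispersal marked entry; GFP puncta marked virus arrested at the cell or endosomal membrane. Uninfected DAPI-stained cells served as background.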

[8] = Selectivity index, ratio of CC50 for human MT4 cells […] NL4-3 infected in human MT4 cells; type: toxicity, cell-based; conditions: MT4 cells and HIV1 NL4-3 infected MT4 cells, read-out: Ratio CC50/EC50

SMILES | EC50 [1] | CC50 at 72 h [2] | further results
O=C(NCCCCN1CCCC2=C[C@H]3C[C@H](CN4CCCC[C@H]34)[C@@H]21)C1CCC(C(F)(F)F)CC1 (some centres not stated) | > 3000 nM | > 40 µM | 
O=C(NCCCCN1CCCC2=C[C@H]3C[C@H](CN4CCCC[C@H]34)[C@@H]21)c1ccc(-c2cccs2)cc1 | > 3000 nM | 16.2 µM | 
O=C(NCCCCN1CCCC2=C[C@H]3C[C@H](CN4CCCC[C@H]34)[C@@H]21)c1ccc(S(=O)(=O)C(F)(F)F)cc1 | 550 nM | > 40 µM | EC50 (Influenza A virus; mdck): Not Active; CC50 at 48 h [3]: > 80 µM
O=C(NCCCCN1CCCC2=C[C@H]3C[C@H](CN4CCCC[C@H]34)[C@@H]21)c1ccc(CNS(=O)(=O)C(F)(F)F)cc1 |  | > 40 µM | 
O=C(Cc1ccc2c(c1)OCO2)NCCCCN1CCCC2=C[C@H]3C[C@H](CN4CCCC[C@H]34)[C@@H]21 | > 3000 nM | > 40 µM | 
CS(=O)(=O)c1ccc(CC(=O)NCCCCN2CCCC3=C[C@H]4C[C@H](CN5CCCC[C@H]45)[C@@H]32)cc1 | > 3000 nM | > 40 µM | 
O=C(CCc1ccc(OC(F)(F)F)cc1)NCCCCN1CCCC2=C[C@H]3C[C@H](CN4CCCC[C@H]34)[C@@H]21 | > 3000 nM | > 40 µM | 
O=C(Cc1ccc([S+]([O-])C(F)(F)F)cc1)NCCCCN1CCCC2=C[C@H]3C[C@H](CN4CCCC[C@H]34)[C@@H]21 (some centres not stated) | 1670 nM | > 40 µM | 
O=C(Cc1ccc(SC(F)(F)F)cc1)NCCCCN1CCCC2=C[C@H]3C[C@H](CN4CCCC[C@H]34)[C@@H]21 | 180 nM | 23.8 µM | EC50 (Influenza A virus; mdck): Not Active; CC50 at 48 h [3]: 45.1 µM
CC(C)(C)c1ccc(C(=O)NCCCCN2CCCC3=C[C@H]4C[C@H](CN5CCCC[C@H]45)[C@@H]32)cc1 | 2150 nM | 12.9 µM | 
O=S(=O)(NCCCCN1CCCC2=C[C@H]3C[C@H](CN4CCCC[C@H]34)[C@@H]21)c1ccc(OC(F)(F)F)cc1 | > 3000 nM | > 40 µM | 
C1=C2CCCN[C@H]2[C@@H]2C[C@H]1[C@H]1CCCCN1C2 |  | > 86 µM | Ratio EC50 [4]: 7; CC50 at 48 h [3]: > 80 µM
O=C(CC1CCC(F)(F)CC1)NCCCCN1CCCC2=C[C@H]3C[C@H](CN4CCCC[C@H]34)[C@@H]21 | 1940 nM | > 40 µM | 
O=C(NCCCCN1CCCC2=C[C@H]3C[C@H](CN4CCCC[C@H]34)[C@@H]21)C1CCC(F)(F)CC1 | 2440 nM | > 40 µM | 
O=S(=O)(Cc1ccc(OC(F)(F)F)cc1)NCCCCN1CCCC2=C[C@H]3C[C@H](CN4CCCC[C@H]34)[C@@H]21 | > 3000 nM | 35.7 µM | 
O=C(Cc1ccc(Br)cc1)NCCCCN1CCCC2=C[C@H]3C[C@H](CN4CCCC[C@H]34)[C@@H]21 | 1320 nM | > 40 µM | 

SMILES | EC50 [1] | CC50 at 72 h [2] | further results
O=C(NCCCCN1CCCC2=C[C@H]3C[C@H](CN4CCCC[C@H]34)[C@@H]21)c1ccc(C(F)(F)F)c(F)c1 | 2220 nM | > 40 µM | 
O=C(NCCCCN1CCCC2=C[C@H]3C[C@H](CN4CCCC[C@H]34)[C@@H]21)c1ccc(-c2ccsc2)cc1 | 1320 nM | 21.2 µM | 
O=C(Cc1ccc(S(=O)(=O)C(F)(F)F)cc1)NCCCCN1CCC[C@H]2C[C@H]3C[C@H](CN4CCCC[C@H]34)[C@@H]21 | > 3000 nM | > 40 µM | 
CC(C)(C)c1ccc(CC(=O)NCCCCN2CCCC3=C[C@H]4C[C@H](CN5CCCC[C@H]45)[C@@H]32)cc1 | 2090 nM | > 40 µM | 
O=C(NCCCCN1CCCC2=C[C@H]3C[C@H](CN4CCCC[C@H]34)[C@@H]21)c1ccc2c(c1)OCO2 | > 3000 nM | > 40 µM | 
O=C(Cc1ccc(OC(F)(F)F)cc1)NCCCCN1CCCC2=C[C@H]3C[C@H](CN4CCCC[C@H]34)[C@@H]21 |  |  | EC50 (Influenza A virus; Influenza A virus, A/Puerto Rico/8/1934(H1N1), MDCK, 48 h, read-out: EC50): 18.9 µM; CC50 at 48 h [3]: > 80 µM
O=C(NCCCCN1CCCC2=C[C@H]3C[C@H](CN4CCCC[C@H]34)[C@@H]21)c1ccc(S(=O)(=O)F)cc1 |  | 38.5 µM | 
O=C(Cc1ccc(S(=O)(=O)CC(F)(F)F)cc1)NCCCCN1CCCC2=C[C@H]3C[C@H](CN4CCCC[C@H]34)[C@@H]21 | > 3000 nM | > 40 µM | 
O=C(Cc1ccc(OC(F)(F)F)cc1)NCCCCN1CCC[C@H]2C[C@H]3C[C@H](CN4CCCC[C@H]34)[C@@H]21 | 1500 nM | > 40 µM | 
O=C(Cc1ccc(S(=O)(=O)C(F)(F)F)cc1)NCCCCN1CCCC2=C[C@H]3C[C@H](CN4CCCC[C@H]34)[C@@H]21 | 120 nM | 28.8 µM | Activity [5]: Active; EC50 (Influenza A virus; mdck): Not Active; Ratio EC50 [6]: 15; inhibition [7]: Active; selectivity ratio [8]: 240; CC50 at 48 h [3]: > 80 µM
O=C(Cc1ccc(S(=O)(=O)C(F)(F)F)cc1)NCCCCN1CCC[C@@H]2C[C@H]3C[C@H](CN4CCCC[C@H]34)[C@@H]21 | > 3000 nM | > 40 µM | 
O=C(Cc1ccc(C(F)(F)F)cc1)NCCCCN1CCCC2=C[C@H]3C[C@H](CN4CCCC[C@H]34)[C@@H]21 | 810 nM | > 40 µM | EC50 (Influenza A virus; mdck): Not Active; CC50 at 48 h [3]: > 80 µM
O=C(NCCCCN1CCCC2=C[C@H]3C[C@H](CN4CCCC[C@H]34)[C@@H]21)c1ccc(C(=O)c2ccccc2)cc1 | 970 nM | > 40 µM | EC50 (Influenza A virus; mdck): Not Active; CC50 at 48 h [3]: 31.6 µM
O=C(NCCCCN1CCCC2=C[C@H]3C[C@H](CN4CCCC[C@H]34)[C@@H]21)C(=O)c1ccc(C(F)(F)F)cc1 | 990 nM | > 40 µM | EC50 (Influenza A virus; mdck): Not Active; CC50 at 48 h [3]: > 80 µM
O=C(Cc1ccc(OC(F)(F)F)cc1)NCCCCN1CCC[C@@H]2C[C@H]3C[C@H](CN4CCCC[C@H]34)[C@@H]21 | 2800 nM | > 40 µM | 
